Source: ChEMBL document CHEMBL3098086, “Synthesis and biological evaluation of α-triazolyl chalcones as a new type of potential antimicrobial agents and their interaction with calf thymus DNA and human serum albumin” (Eur J Med Chem, 2014)
In brackets after ≈: the same amount, converted by molar mass. Activity calls are given as the source filed them. The calls are words filed in the database; no cut-off is given here.

Key:
[1] = test system: Bacillus; experiment: Antibacterial activity against Bacillus proteus ATCC 13315 after 24 hrs by twofold serial dilution method; format: functional; settings: ATCC 13315, 24 h
In short: (§1)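 Bacterial strains: S. aureus ATCC 25923, B. subtilis ATCC 21216, M. luteus ATCC 4698, E. coli JM109, P. aeruginosa ATCC 27853, B. proteus ATCC 13315. MICs by two-fold broth microdilution in 96-well plates per NCCLS. Chloromycin and Norfloxacin served as positive controls.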

[2] = test system: Pseudomonas aeruginosa; experiment: Antibacterial activity against Pseudomonas aeruginosa ATCC 27853 after 24 hrs by twofold serial dilution method; format: functional; settings: ATCC 27853, 24 h; in short: as §1
[3] = test system: Candida; experiment: Antifungal activity against Candida mycoderma ATCC 96918 after 24 hrs by micro broth dilution method; format: functional; settings: ATCC 96918, 24 h
In short: (§2)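 Fungi: C. albicans ATCC 76615 and C. mycoderma ATCC 96918. MICs by two-fold broth microdilution in 96-well plates per NCCLS. Fluconazole served as positive control.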

[4] = test system: Candida albicans; experiment: Antifungal activity against Candida albicans ATCC 76615 after 24 hrs by micro broth dilution method; format: functional; settings: ATCC 76615, 24 h; in short: as §2
[5] = test system: Micrococcus luteus; experiment: Antibacterial activity against Micrococcus luteus ATCC 4698 after 24 hrs by twofold serial dilution method; format: functional; settings: ATCC 4698, 24 h; in short: as §1
[6] = test system: Staphylococcus aureus; experiment: Antibacterial activity against methicillin-resistant staphylococcus aureus N315 after 24 hrs by twofold serial dilution method; format: functional; settings: N315, 24 h
In short: (§3)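 Two-fold broth microdilution per NCCLS recommendations. The MIC was read as the minimum inhibitory concentration. Chloromycin and Norfloxacin served as positive controls. Strains were Bacillus typhi (Gram-negative panel) and methicillin-resistant S. aureus N315.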

[7] = test system: Salmonella typhi; experiment: Antibacterial activity against Bacillus typhi after 24 hrs by twofold serial dilution method; format: functional, Salmonella enterica subsp. enterica serovar Typhi; settings: Salmonella enterica; in short: as §3
[8] = test system: Bacillus subtilis; experiment: Antibacterial activity against Bacillus subtilis ATCC 21216 after 24 hrs by twofold serial dilution method; format: functional; settings: ATCC 21216, 24 h; in short: as §1
[9] = test system: Escherichia coli; experiment: Antibacterial activity against Escherichia coli JM109 after 24 hrs by twofold serial dilution method; format: functional; settings: JM109, 24 h; in short: as §1
[10] = test system: Staphylococcus aureus; experiment: Antibacterial activity against Staphylococcus aureus ATCC 25923 after 24 hrs by twofold serial dilution method; format: functional; settings: ATCC 25923, 24 h; in short: as §1
[11] = target: T1, Albumin (Homo sapiens, UniProt P02768); experiment: Binding affinity to human serum albumin at pH 7.4 at 286 K by fluorescence quenching analysis; format: ADME; settings: isolated protein
T1 sequence (P02768 whole entry): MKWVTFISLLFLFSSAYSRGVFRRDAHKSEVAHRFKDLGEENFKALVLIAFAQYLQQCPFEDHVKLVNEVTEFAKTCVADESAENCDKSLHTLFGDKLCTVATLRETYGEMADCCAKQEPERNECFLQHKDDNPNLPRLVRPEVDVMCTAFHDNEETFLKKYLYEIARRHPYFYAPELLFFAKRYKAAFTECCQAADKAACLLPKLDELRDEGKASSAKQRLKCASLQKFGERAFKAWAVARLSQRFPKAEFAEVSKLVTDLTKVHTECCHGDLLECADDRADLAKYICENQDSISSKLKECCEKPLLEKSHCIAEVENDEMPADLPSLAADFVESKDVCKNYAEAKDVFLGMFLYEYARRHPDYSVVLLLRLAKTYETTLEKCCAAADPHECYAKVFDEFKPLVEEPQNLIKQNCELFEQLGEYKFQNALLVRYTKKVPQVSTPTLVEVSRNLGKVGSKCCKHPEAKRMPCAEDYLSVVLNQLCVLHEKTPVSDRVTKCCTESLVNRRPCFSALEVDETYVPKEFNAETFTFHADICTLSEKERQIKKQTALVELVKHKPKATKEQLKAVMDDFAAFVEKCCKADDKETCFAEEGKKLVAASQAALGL
In short: (§4)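 Intrinsic HSA Trp fluorescence was quenched by compound titration at pH 7.4 and at 286, 298 or 310 K. Excitation was 295 nm, emission scanned 300–450 nm, both slits 2.5 nm, 1.0 cm quartz cells. Data were fitted by Stern–Volmer analysis to give KSV. Kq was calculated assuming an HSA fluorescence lifetime of 6.4 × 10^-9 s.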

[12] = test system: DNA; experiment: Displacement of neutral red from calf thymus DNA by UV-vis absorption spectra analysis; format: nucleic-acid assay; settings: Bos taurus
[13] = target: T1, Albumin; experiment: Ratio of binding affinity to human serum albumin in presence of K+ to binding affinity to human serum albumin absence of K+; format: ADME; settings: isolated protein
[14] = target: T1, Albumin; experiment: Ratio of binding affinity to human serum albumin in presence of Mg2+ to binding affinity to human serum albumin absence of Mg2+; format: ADME; settings: isolated protein
[15] = target: T1, Albumin; experiment: Ratio of binding affinity to human serum albumin in presence of Cu2+ to binding affinity to human serum albumin absence of Cu2+; format: ADME; settings: isolated protein
[16] = target: T1, Albumin; experiment: Ratio of binding affinity to human serum albumin in presence of Fe3+ to binding affinity to human serum albumin absence of Fe3+; format: ADME; settings: isolated protein
[17] = target: T1, Albumin; experiment: Binding affinity to human serum albumin at pH 7.4 at 310 K by fluorescence quenching analysis; format: ADME; settings: isolated protein; in short: as §4
[18] = target: T1, Albumin; experiment: Ratio of binding affinity to human serum albumin in presence of Pb2+ to binding affinity to human serum albumin absence of Pb2+; format: ADME; settings: isolated protein
[19] = target: T1, Albumin; experiment: Ratio of binding affinity to human serum albumin in presence of Ca2+ to binding affinity to human serum albumin absence of Ca2+; format: ADME; settings: isolated protein
[20] = test system: DNA; experiment: Binding affinity to calf thymus DNA by UV-vis absorption spectra analysis; format: nucleic-acid assay; settings: Bos taurus
[21] = target: T1, Albumin; experiment: Ratio of binding affinity to human serum albumin in presence of Ni2+ to binding affinity to human serum albumin absence of Ni2+; format: ADME; settings: isolated protein
[22] = target: T1, Albumin; experiment: Binding affinity to human serum albumin at pH 7.4 at 298 K by fluorescence quenching analysis; format: ADME; settings: isolated protein; in short: as §4
[23] = target: T1, Albumin; experiment: Ratio of binding affinity to human serum albumin in presence of Zn2+ to binding affinity to human serum albumin absence of Zn2+; format: ADME; settings: isolated protein

SMILES	MIC [1] [µg/mL]	MIC [2] [µg/mL]	MIC [3] [µg/mL]	MIC [4] [µg/mL]	MIC [5] [µg/mL]	MIC [6] [µg/mL]	MIC [7] [µg/mL]	MIC [8] [µg/mL]	MIC [9] [µg/mL]	MIC [10] [µg/mL]	also measured
O=C(/C(=C/c1ccc(F)cc1)n1cncn1)c1ccc(F)cc1F	16 (≈ 48.6 µM)	32 (≈ 97.2 µM)	64 (≈ 194 µM)	64 (≈ 194 µM)	32 (≈ 97.2 µM)	128 (≈ 389 µM)	32 (≈ 97.2 µM)	64 (≈ 194 µM)	32 (≈ 97.2 µM)	64 (≈ 194 µM)	
O=C(/C(=C/c1ccccc1)n1cncn1)c1ccc(Cl)cc1	64 (≈ 207 µM)	256 (≈ 826 µM)	64 (≈ 207 µM)	16 (≈ 51.7 µM)	64 (≈ 207 µM)	32 (≈ 103 µM)	64 (≈ 207 µM)	64 (≈ 207 µM)	128 (≈ 413 µM)	64 (≈ 207 µM)	
CCn1cc(C(=O)O)c(=O)c2cc(F)c(N3CCNCC3)cc21 [NORFLOXACIN]	8 (≈ 25.1 µM)	16 (≈ 50.1 µM)			2 (≈ 6.26 µM)	8 (≈ 25.1 µM)	4 (≈ 12.5 µM)	1 (≈ 3.13 µM)	16 (≈ 50.1 µM)	0.5 (≈ 1.57 µM)	
Cc1ccc(C(=O)/C(=C/c2ccccc2)n2cncn2)c(C)c1	128 (≈ 422 µM)	256 (≈ 844 µM)	256 (≈ 844 µM)	128 (≈ 422 µM)	256 (≈ 844 µM)	64 (≈ 211 µM)	128 (≈ 422 µM)	128 (≈ 422 µM)	256 (≈ 844 µM)	128 (≈ 422 µM)	
O=C(/C(=C/c1ccccc1)n1cncn1)c1ccc(F)cc1N1CCCCC1	8 (≈ 21.3 µM)	16 (≈ 42.5 µM)	8 (≈ 21.3 µM)	16 (≈ 42.5 µM)	4 (≈ 10.6 µM)	4 (≈ 10.6 µM)	8 (≈ 21.3 µM)	8 (≈ 21.3 µM)	16 (≈ 42.5 µM)	16 (≈ 42.5 µM)	KSV [11]: 7.59 ×10⁴ L/mol; Activity [12]: Active; Ratio [13]: 1.324; Ratio [14]: 1.068; Ratio [15]: 0.959; Ratio [16]: 1.151; KSV [17]: 5.84 ×10⁴ L/mol; Ratio [18]: 0.819; Ratio [19]: 0.887; Activity [20]: Dose-dependent effect; K [20]: 1.22 ×10⁴ L/mol; Ratio [21]: 0.835; KSV [22]: 6.72 ×10⁴ L/mol; Ratio [23]: 0.918
O=C(/C(=C/c1ccccc1)n1cncn1)c1ccc(F)cc1N1CCOCC1	32 (≈ 84.6 µM)	64 (≈ 169 µM)	32 (≈ 84.6 µM)	128 (≈ 338 µM)	64 (≈ 169 µM)	128 (≈ 338 µM)	32 (≈ 84.6 µM)	32 (≈ 84.6 µM)	16 (≈ 42.3 µM)	32 (≈ 84.6 µM)	
Cc1ccc(C(=O)/C(=C/c2ccccc2)n2cncn2)cc1C	128 (≈ 422 µM)	128 (≈ 422 µM)	256 (≈ 844 µM)	16 (≈ 52.7 µM)	128 (≈ 422 µM)	256 (≈ 844 µM)	128 (≈ 422 µM)	64 (≈ 211 µM)	16 (≈ 52.7 µM)	256 (≈ 844 µM)	
CN(C)c1ccc(/C=C(/C(=O)c2ccc(F)cc2F)n2cncn2)cc1	64 (≈ 181 µM)	256 (≈ 722 µM)	64 (≈ 181 µM)	16 (≈ 45.2 µM)	64 (≈ 181 µM)	32 (≈ 90.3 µM)	64 (≈ 181 µM)	64 (≈ 181 µM)	128 (≈ 361 µM)	64 (≈ 181 µM)	
COc1ccc(/C=C(/C(=O)c2ccc(F)cc2F)n2cncn2)cc1	8 (≈ 23.4 µM)	16 (≈ 46.9 µM)	32 (≈ 93.8 µM)	16 (≈ 46.9 µM)	16 (≈ 46.9 µM)	4 (≈ 11.7 µM)	32 (≈ 93.8 µM)	8 (≈ 23.4 µM)	16 (≈ 46.9 µM)	8 (≈ 23.4 µM)	
O=C(/C(=C/c1ccc(Cl)cc1)n1cncn1)c1ccc(Cl)cc1	32 (≈ 93 µM)	8 (≈ 23.2 µM)	64 (≈ 186 µM)	64 (≈ 186 µM)	64 (≈ 186 µM)	32 (≈ 93 µM)	16 (≈ 46.5 µM)	32 (≈ 93 µM)	16 (≈ 46.5 µM)	32 (≈ 93 µM)	
